From ChEMBL document CHEMBL4020830, “Design, Synthesis, and Evaluation of a Novel Series of Indole Sulfonamide Peroxisome Proliferator Activated Receptor (PPAR) α/γ/δ Triple Activators: Discovery of Lanifibranor, a New Antifibrotic Clinical Candidate” (J Med Chem, 2018)
≈ marks a conversion by molar mass, not a printed value.

What was measured:
[1] = tested on: Rattus norvegicus; test: Toxicity in Sprague-Dawley rat assessed as increase in heart weight at 30 mg/kg for 6 weeks; type: organism-based; conditions: in vivo, 1008 h
[2] = tested on: Rattus norvegicus; test: Toxicity in Sprague-Dawley rat assessed as reduction in hematocrit level at 100 mg/kg for 4 weeks; type: organism-based; conditions: in vivo, 672 h
Procedure, shortened: (§1)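 Sprague-Dawley rats were treated at 100 and 1000 mg/kg. Hematocrit and plasma volume were assessed after 4 weeks of treatment and heart weight after 6 weeks. Each was compared with the control group by one-way ANOVA followed by Dunnett's test.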

[3] = tested on: Rattus norvegicus; test: Toxicity in Sprague-Dawley rat assessed as increase in plasma volume at 100 mg/kg for 4 weeks by evans blue dye based assay; type: organism-based; conditions: in vivo, 672 h; procedure, shortened: as §1
[4] = tested on: Rattus norvegicus; test: Toxicity in Sprague-Dawley rat assessed as increase in heart weight at 100 mg/kg for 6 weeks; type: organism-based; conditions: in vivo, 1008 h; procedure, shortened: as §1
[5] = tested on: Rattus norvegicus; test: Toxicity in Sprague-Dawley rat assessed as reduction in hematocrit level at 10 mg/kg for 4 weeks; type: organism-based; conditions: in vivo, 672 h
[6] = tested on: Rattus norvegicus; test: Toxicity in Sprague-Dawley rat assessed as increase in plasma volume at 10 mg/kg for 4 weeks by evans blue dye based assay; type: organism-based; conditions: in vivo, 672 h
[7] = tested on: Rattus norvegicus; test: Toxicity in Sprague-Dawley rat assessed as increase in heart weight at 10 mg/kg for 6 weeks; type: organism-based; conditions: in vivo, 1008 h
[8] = target: T1, Peroxisome proliferator-activated receptor alpha (Homo sapiens, UniProt Q07869); test: Transactivation of human GAL4-fused PPARalpha LBD expressed in African green monkey COS7 cells co-expressing 5Gal4 pGL3 TK Luc after overnight incubation by luciferase reporter gene assay; type: cell-based
T1 sequence (Q07869 whole entry): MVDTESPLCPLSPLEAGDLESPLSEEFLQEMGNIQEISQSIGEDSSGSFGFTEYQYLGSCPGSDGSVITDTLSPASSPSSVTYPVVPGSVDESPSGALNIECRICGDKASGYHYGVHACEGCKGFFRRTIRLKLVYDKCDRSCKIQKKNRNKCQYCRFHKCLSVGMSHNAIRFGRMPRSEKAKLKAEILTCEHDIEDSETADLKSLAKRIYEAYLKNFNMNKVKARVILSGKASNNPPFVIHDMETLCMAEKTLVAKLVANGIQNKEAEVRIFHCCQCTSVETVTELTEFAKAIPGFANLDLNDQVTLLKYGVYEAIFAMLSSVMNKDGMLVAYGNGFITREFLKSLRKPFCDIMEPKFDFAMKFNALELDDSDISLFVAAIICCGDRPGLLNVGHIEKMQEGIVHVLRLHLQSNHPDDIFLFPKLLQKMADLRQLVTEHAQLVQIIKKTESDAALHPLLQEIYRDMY
Procedure, shortened: (§2)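 Cell-based Gal-4 transactivation assay in COS-7 cells transfected with PPARα, PPARδ or PPARγ ligand-binding domain. EC50 and Emax were derived, with Emax as maximum activation in percent of control. EC50s are means of at least two independent experiments performed in triplicate.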

[9] = target: T2, Peroxisome proliferator-activated receptor alpha (Homo sapiens) (UniProt Q07869); test: Transactivation of human GAL4-fused PPARalpha LBD expressed in African green monkey COS7 cells co-expressing 5Gal4 pGL3 TK Luc after overnight incubation by luciferase reporter gene assay relative to fenofibric acid; type: cell-based; procedure, shortened: as §2
T2 sequence (whole entry): T1 sequence (Q07869 whole entry)

[10] = target: T3, Peroxisome proliferator-activated receptor delta (Homo sapiens, UniProt Q03181); test: Transactivation of human GAL4-fused PPARdelta LBD expressed in African green monkey COS7 cells co-expressing 5Gal4 pGL3 TK Luc after overnight incubation by luciferase reporter gene assay; type: cell-based; procedure, shortened: as §2
T3 sequence (Q03181 whole entry): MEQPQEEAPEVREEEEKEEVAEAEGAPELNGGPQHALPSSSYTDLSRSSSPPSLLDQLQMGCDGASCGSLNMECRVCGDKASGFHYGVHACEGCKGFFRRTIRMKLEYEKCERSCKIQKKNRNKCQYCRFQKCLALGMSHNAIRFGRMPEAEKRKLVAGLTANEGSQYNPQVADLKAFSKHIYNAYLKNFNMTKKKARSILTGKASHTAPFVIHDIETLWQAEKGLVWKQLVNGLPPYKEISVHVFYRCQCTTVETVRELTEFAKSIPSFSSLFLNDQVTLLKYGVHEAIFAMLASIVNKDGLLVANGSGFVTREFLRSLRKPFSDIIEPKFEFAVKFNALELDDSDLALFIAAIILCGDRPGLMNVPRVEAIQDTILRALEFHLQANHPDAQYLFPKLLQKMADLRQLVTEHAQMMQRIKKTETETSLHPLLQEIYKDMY

[11] = target: T4, Peroxisome proliferator-activated receptor delta (Homo sapiens) (UniProt Q03181); test: Transactivation of human GAL4-fused PPARdelta LBD expressed in African green monkey COS7 cells co-expressing 5Gal4 pGL3 TK Luc after overnight incubation by luciferase reporter gene assay relative to GW501516; type: cell-based; procedure, shortened: as §2
T4 sequence (whole entry): T3 sequence (Q03181 whole entry)

[12] = target: T5, Peroxisome proliferator-activated receptor gamma (Homo sapiens, UniProt P37231); test: Transactivation of human GAL4-fused PPARgamma LBD expressed in African green monkey COS7 cells co-expressing 5Gal4 pGL3 TK Luc after overnight incubation by luciferase reporter gene assay; type: cell-based; procedure, shortened: as §2
T5 sequence (P37231 whole entry): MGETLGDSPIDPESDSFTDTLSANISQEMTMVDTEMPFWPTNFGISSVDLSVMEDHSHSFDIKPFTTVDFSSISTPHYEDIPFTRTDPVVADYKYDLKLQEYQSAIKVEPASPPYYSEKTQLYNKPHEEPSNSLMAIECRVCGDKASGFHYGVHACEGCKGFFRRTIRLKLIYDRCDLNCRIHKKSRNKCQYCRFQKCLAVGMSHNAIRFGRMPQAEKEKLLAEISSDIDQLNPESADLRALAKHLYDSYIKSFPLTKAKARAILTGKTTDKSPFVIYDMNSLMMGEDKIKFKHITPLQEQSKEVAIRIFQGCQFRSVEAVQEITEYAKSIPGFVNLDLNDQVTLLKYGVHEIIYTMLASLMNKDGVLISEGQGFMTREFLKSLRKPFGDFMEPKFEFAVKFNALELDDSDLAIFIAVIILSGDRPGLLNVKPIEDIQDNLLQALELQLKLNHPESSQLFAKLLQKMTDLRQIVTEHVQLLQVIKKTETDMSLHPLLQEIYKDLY

[13] = target: T6, Peroxisome proliferator-activated receptor gamma (Homo sapiens) (UniProt P37231); test: Transactivation of human GAL4-fused PPARgamma LBD expressed in African green monkey COS7 cells co-expressing 5Gal4 pGL3 TK Luc after overnight incubation by luciferase reporter gene assay relative to rosiglitazone; type: cell-based; procedure, shortened: as §2
T6 sequence (whole entry): T5 sequence (P37231 whole entry)

[14] = Cmax in C57Bl6 mouse at 10 mg/kg, po administered as single oral dose; type: ADME, organism-based; conditions: in vivo
Procedure, shortened: (§3)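 Single oral dose of 10 mg/kg in methyl cellulose vehicle given to C57Bl6 mice. Plasma was sampled over a 24 h period. […]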

[15] = Tmax in C57Bl6 mouse at 10 mg/kg, po administered as single oral dose; type: ADME, organism-based; conditions: in vivo; procedure, shortened: as §3
[16] = AUC (infinity) in C57Bl6 mouse at 10 mg/kg, po administered as single oral dose; type: ADME, organism-based; conditions: in vivo; procedure, shortened: as §3
[17] = Apparent permeability from apical to basolateral side in human Caco2 cells at 10 uM after 2 hrs by LC-MS/MS analysis; type: ADME, cell-based, Caco-2; conditions: Caco-2
[18] = Apparent permeability from basolateral to apical side in human Caco2 cells at 10 uM after 2 hrs by LC-MS/MS analysis; type: ADME, cell-based, Caco-2; conditions: caco-2, 2 h, 10 µM
[19] = Efflux ratio of apparent permeability in human Caco2 cells at 10 uM after 2 hrs by LC-MS/MS analysis; type: ADME, cell-based, Caco-2; conditions: Caco-2
[20] = Aqueous solubility in fasted state simulated intestinal fluid; type: physicochemical

SMILES	EC50 [8] [nM]	Emax [9] [%]	EC50 [10] [nM]	Emax [11] [%]	EC50 [12] [nM]	Emax [13] [%]	further results
CN(CCOc1ccc(CC2SC(=O)NC2=O)cc1)c1ccccn1 (centres undefined) [ROSIGLITAZONE]	–	–	–	–	–	–	Activity [1]: Toxic
COc1ccc(OC(=O)N(CC(=O)O)Cc2ccc(OCCc3nc(-c4ccccc4)oc3C)cc2)cc1 [MURAGLITAZAR]	–	–	–	–	–	–	Activity [2]: Toxic; Activity [3]: Toxic; Activity [4]: Toxic
CCO[C@@H](Cc1ccc(OCCc2ccc(OS(C)(=O)=O)cc2)cc1)C(=O)O [TESAGLITAZAR]	–	–	–	–	–	–	Activity [5]: Toxic; Activity [6]: Toxic; Activity [7]: Toxic
Cc1ccc(S(=O)(=O)n2c(CCCC(=O)O)cc3cc(Cl)ccc32)cc1	> 5000	36	1080	29	277	30	–
Nc1nc2ccc(S(=O)(=O)n3c(CCCC(=O)O)cc4cc(Cl)ccc43)cc2o1	> 5000	44	1390	66	378	52	–
CC(=O)CC(c1ccccc1)c1c(O)c2ccccc2oc1=O (centres undefined) [WARFARIN]	–	–	–	–	–	–	Papp A→B at 2 h, 10 µM [17]: 39.8 ×10⁻⁶ cm/s; Papp [18]: 0.7 ×10⁻⁶ cm/s; efflux ratio at 2 h, 10 µM [19]: 0.02; solubility [20]: 56 µM (≈ 17.3 µg/mL)

Continued, in another order:

EC50 [8] [nM]	Emax [9] [%]	EC50 [10] [nM]	Emax [11] [%]	EC50 [12] [nM]	Emax [13] [%]	SMILES	further results
956	51	645	46	284	46	O=C(O)CCCc1cc2cc(Cl)ccc2n1S(=O)(=O)c1ccccc1	Cmax [14]: 11800 ng/mL; Tmax [15]: 1 h; AUC(0-inf) [16]: 51100 ng·h/mL
764	55	1260	24	82	38	COc1ccc(S(=O)(=O)n2c(CCCC(=O)O)cc3cc(C(F)(F)F)ccc32)cc1	–
790	77	977	43	71	45	O=C(O)CCCc1cc2cc(Cl)ccc2n1S(=O)(=O)c1ccc2c(c1)OCO2	–
2760	50	1140	23	201	39	O=C(O)CCCc1cc2cc(C(F)(F)F)ccc2n1S(=O)(=O)c1cccc(OC(F)(F)F)c1	–
305	40	1230	43	72	48	COc1cccc(S(=O)(=O)n2c(CCCC(=O)O)cc3cc(Cl)ccc32)c1	–
1300	46	> 5000	45	284	38	Cc1ccc2c(c1)cc(CCCC(=O)O)n2S(=O)(=O)c1ccccc1	–
1620	82	1120	79	147	70	O=C(O)CCCc1cc2cc(C(F)(F)F)ccc2n1S(=O)(=O)c1ccc2ncsc2c1	–
410	113	697	54	16	48	CN1CCOc2ccc(S(=O)(=O)n3c(CCCC(=O)O)cc4cc(Cl)ccc43)cc21	–
